From ChEMBL document CHEMBL1156815, “Synthesis and opioid activity of enantiomeric N-substituted 2,3,4,4a,5,6,7,7a-octahydro-1H-benzofuro[3,2-e]isoquinolines” (J Med Chem, 2010)

Columns and labels:
[1] = Displacement of [3H]di-O-tolyguanidine from sigma2 receptor in rat brain homogenate; format: tissue-based
[2] = molecular target: T1, Kappa-type opioid receptor (Homo sapiens, UniProt P41145); conditions: CHO
[3] = Binding affinity to sigma receptor
[4] = molecular target: T1, Kappa-type opioid receptor; test: biochemical; format: cell-based, CHO
[5] = molecular target: T2, Delta-type opioid receptor (Homo sapiens, UniProt P41143); test: Displacement of [125I]OXY from human delta opioid receptor expressed in CHO cells; format: cell-based
T2 sequence (P41143 whole entry): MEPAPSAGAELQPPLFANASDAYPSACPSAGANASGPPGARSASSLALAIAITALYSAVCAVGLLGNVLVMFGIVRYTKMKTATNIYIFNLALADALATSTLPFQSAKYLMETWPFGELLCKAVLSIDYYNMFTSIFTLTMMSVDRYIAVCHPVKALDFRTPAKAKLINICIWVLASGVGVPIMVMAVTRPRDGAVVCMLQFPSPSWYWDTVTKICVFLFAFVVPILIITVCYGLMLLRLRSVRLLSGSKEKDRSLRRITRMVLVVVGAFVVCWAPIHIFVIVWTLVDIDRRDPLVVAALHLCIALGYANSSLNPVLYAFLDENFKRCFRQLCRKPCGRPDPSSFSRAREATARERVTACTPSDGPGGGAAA

[6] = molecular target: Sigma non-opioid intracellular receptor 1 (Rattus norvegicus, UniProt Q9R0C9); test: Displacement of [3H](+)-pentazocine from sigma1 receptor in rat brain homogenate; format: tissue-based
Chain of Sigma non-opioid intracellular receptor 1 (Q9R0C9 whole entry): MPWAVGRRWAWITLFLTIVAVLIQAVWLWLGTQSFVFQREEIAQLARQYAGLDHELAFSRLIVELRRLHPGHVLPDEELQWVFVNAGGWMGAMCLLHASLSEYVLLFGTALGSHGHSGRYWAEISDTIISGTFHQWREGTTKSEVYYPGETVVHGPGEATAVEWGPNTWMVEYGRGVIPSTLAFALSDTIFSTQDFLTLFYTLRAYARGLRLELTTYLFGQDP
Method in brief: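 Rat brain homogenate binding. Nonspecific binding defined with haloperidol. Means ± SEM from replicate assays.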

Mu-type opioid receptor [7] = molecular target: T3, Mu-type opioid receptor (Homo sapiens, UniProt P35372); test: biochemical; format: cell-based, CHO
T3 sequence (P35372 whole entry): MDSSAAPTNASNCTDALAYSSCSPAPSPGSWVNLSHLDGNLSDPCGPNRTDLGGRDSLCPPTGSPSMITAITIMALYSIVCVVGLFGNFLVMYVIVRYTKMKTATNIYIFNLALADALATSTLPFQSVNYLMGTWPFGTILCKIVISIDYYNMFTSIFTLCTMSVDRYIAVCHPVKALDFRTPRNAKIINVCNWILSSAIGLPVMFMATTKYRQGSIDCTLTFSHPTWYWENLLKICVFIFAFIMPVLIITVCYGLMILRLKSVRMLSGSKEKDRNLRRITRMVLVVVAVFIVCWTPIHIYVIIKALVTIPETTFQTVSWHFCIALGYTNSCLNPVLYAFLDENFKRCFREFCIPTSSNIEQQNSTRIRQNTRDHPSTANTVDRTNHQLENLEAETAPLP

Homo sapiens [8] = species: Homo sapiens; test: Selectivity index, ratio of Ki for human kappa opioid receptor to human mu opioid receptor
Rattus norvegicus = species: Rattus norvegicus; test: Selectivity index, ratio of Ki for rat brain sigma2 receptor to Ki for rat brain sigma1 receptor
Homo sapiens [9] = species: Homo sapiens; test: Selectivity index, ratio of Ki for human delta opioid receptor to human mu opioid receptor
[10] = molecular target: T1, Kappa-type opioid receptor; conditions: CHO; remark: listed apart in the source
Mu-type opioid receptor [11] = molecular target: T3, Mu-type opioid receptor; conditions: CHO
[12] = molecular target: T2, Delta-type opioid receptor; test: Binding affinity to human delta opioid receptor expressed in CHO cells; format: cell-based
Mu-type opioid receptor [13] = molecular target: T3, Mu-type opioid receptor; test: Binding affinity to human mu opioid receptor expressed in CHO cells; format: cell-based
Mu-type opioid receptor [14] = molecular target: T3, Mu-type opioid receptor; conditions: CHO; remark: listed apart in the source
[15] = molecular target: T2, Delta-type opioid receptor; conditions: CHO
[16] = molecular target: T2, Delta-type opioid receptor; test: Agonist activity at human delta opioid receptor expressed in CHO cells assessed as stimulation of [35S]GTPgammaS binding relative to 500 nM SNC80; format: functional, cell-based
Method in brief: (§1)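 [35S]GTPgammaS binding stimulation at the delta receptor, n = 3, reported with SD.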

[17] = molecular target: T2, Delta-type opioid receptor; test: Agonist activity at human delta opioid receptor expressed in CHO cells assessed as stimulation of [35S]GTPgammaS binding; format: functional, cell-based; method in brief: as §1

T1 sequence (P41145 whole entry): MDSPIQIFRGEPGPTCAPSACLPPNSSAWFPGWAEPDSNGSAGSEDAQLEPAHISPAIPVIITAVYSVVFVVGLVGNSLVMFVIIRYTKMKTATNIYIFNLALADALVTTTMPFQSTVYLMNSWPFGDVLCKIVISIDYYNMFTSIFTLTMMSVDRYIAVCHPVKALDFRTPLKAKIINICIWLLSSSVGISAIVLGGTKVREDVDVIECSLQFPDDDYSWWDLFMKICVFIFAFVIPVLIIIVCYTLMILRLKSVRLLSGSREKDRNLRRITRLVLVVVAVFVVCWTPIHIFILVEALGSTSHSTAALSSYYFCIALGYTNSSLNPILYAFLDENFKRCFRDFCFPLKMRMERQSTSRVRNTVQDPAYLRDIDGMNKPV

| Compound | Ki [1] | Ki [4] | Ki [5] | Ki [6] | Ki (Mu-type opioid receptor [7]) | Ratio Ki (Homo sapiens [8]) | further results |
| --- | --- | --- | --- | --- | --- | --- | --- |
| CC(C)=CCN1CC[C@@]2(C)c3cc(O)ccc3C[C@@H]1[C@@H]2C | 56 nM |  |  |  |  |  |  |
| C[C@@H](NC(=O)[C@@H](N)Cc1ccc(O)cc1)C(=O)NCC(=O)N(C)[C@@H](Cc1ccccc1)C(=O)NCCO |  |  |  |  |  |  | ED50 [2]: 8940 nM |
| Oc1cccc2c1O[C@H]1CCC[C@H]3CN(CC4CC4)CC[C@@]231 (racemic) |  |  |  |  |  |  | Ki [3]: 21 nM |
| CN1CC[C@]23c4cccc(O)c4O[C@H]2CCC[C@H]3C1 (stereo in doubt; (+)-1a) |  | 6900 nM | > 10000 nM | 2010 nM |  |  |  |
| Oc1cccc2c1O[C@H]1CCC[C@H]3CN(CC4CC4)CC[C@@]231 (stereo in doubt; (+)-1b) [listing 1 of 2 here] | 1030 nM | 699 nM | > 10000 nM | 201 nM | 1330 nM |  |  |
| Oc1cccc2c1O[C@H]1CCC[C@H]3CN(CC4CC4)CC[C@@]231 (stereo in doubt; (+)-1b) [listing 2 of 2 here] |  |  |  |  |  | 0.53 | Ratio Ki (Rattus norvegicus): 5.1 |
| Oc1cccc2c1O[C@H]1CCC[C@H]3CN(CCc4ccccc4)CC[C@@]231 (stereo in doubt; (+)-1c) [listing 1 of 2 here] | 263 nM | 1240 nM | 5000 nM | 131 nM | 275 nM |  |  |
| Oc1cccc2c1O[C@H]1CCC[C@H]3CN(CCc4ccccc4)CC[C@@]231 (stereo in doubt; (+)-1c) [listing 2 of 2 here] |  |  |  |  |  | 4.5 | Ratio Ki (Homo sapiens [9]): 18; Ratio Ki (Rattus norvegicus): 2 |
| COc1cccc2c1O[C@H]1CCC[C@H]3CN(C)CC[C@@]231 (stereo in doubt; (+)-3a) [listing 1 of 2 here] | > 10000 nM | 7230 nM | > 10000 nM | 658 nM | 7610 nM |  |  |
| COc1cccc2c1O[C@H]1CCC[C@H]3CN(C)CC[C@@]231 (stereo in doubt; (+)-3a) [listing 2 of 2 here] |  |  |  |  |  | 0.95 | Ratio Ki (Rattus norvegicus): > 15 |
| COc1cccc2c1O[C@H]1CCC[C@H]3CN(CC4CC4)CC[C@@]231 (stereo in doubt; (+)-3b) [listing 1 of 2 here] | 4370 nM | > 10000 nM | > 10000 nM | 62 nM | > 10000 nM |  |  |
| COc1cccc2c1O[C@H]1CCC[C@H]3CN(CC4CC4)CC[C@@]231 (stereo in doubt; (+)-3b) [listing 2 of 2 here] |  |  |  |  |  |  | Ratio Ki (Rattus norvegicus): 71 |
| COc1cccc2c1O[C@H]1CCC[C@H]3CN(CCc4ccccc4)CC[C@@]231 (stereo in doubt; (+)-3c) [listing 1 of 2 here] | 2550 nM | 1140 nM | 8390 nM | 278 nM | 145 nM |  |  |
| COc1cccc2c1O[C@H]1CCC[C@H]3CN(CCc4ccccc4)CC[C@@]231 (stereo in doubt; (+)-3c) [listing 2 of 2 here] |  |  |  |  |  | 7.9 | Ratio Ki (Homo sapiens [9]): 58; Ratio Ki (Rattus norvegicus): 9.2 |
| COc1cccc2c1O[C@H]1CCC[C@@H]3CN(C)CC[C@@]231 (stereo in doubt; (+)-4) [listing 1 of 2 here] |  | 1850 nM | > 10000 nM |  | > 10000 nM |  |  |
| COc1cccc2c1O[C@H]1CCC[C@@H]3CN(C)CC[C@@]231 (stereo in doubt; (+)-4) [listing 2 of 2 here] |  |  |  |  |  | < 0.19 |  |
| CN1CC[C@]23c4cccc(O)c4O[C@H]2CCC[C@@H]3C1 (stereo in doubt; (+)-5) |  |  |  |  |  |  | Ki ([4]; cho): > 10000 nM; Ki ([5]; cho): > 10000 nM |

| Compound | Ki [1] | Ki [4] | Ki [5] | Ki [6] | Ki (Mu-type opioid receptor [7]) | Ratio Ki (Homo sapiens [8]) | further results |
| --- | --- | --- | --- | --- | --- | --- | --- |
| CN1CC[C@]23c4cccc(O)c4O[C@H]2CCC[C@H]3C1 (stereo in doubt; (-)-1a) [listing 1 of 2 here] | > 10000 nM | 14 nM | 44 nM | > 10000 nM |  |  |  |
| CN1CC[C@]23c4cccc(O)c4O[C@H]2CCC[C@H]3C1 (stereo in doubt; (-)-1a) [listing 2 of 2 here] |  |  |  |  |  |  | Ke [10]: 80 nM; ED50 (Mu-type opioid receptor [11]): 19 nM |
| Oc1cccc2c1O[C@H]1CCC[C@H]3CN(CC4CC4)CC[C@@]231 (stereo in doubt; (-)-1b) [listing 1 of 2 here] | > 10000 nM | 0.1 nM | 2 nM | 399 nM | 0.08 nM |  | Kd [12]: 20 nM; Kd (Mu-type opioid receptor [13]): 0.22 nM |
| Oc1cccc2c1O[C@H]1CCC[C@H]3CN(CC4CC4)CC[C@@]231 (stereo in doubt; (-)-1b) [listing 2 of 2 here] |  |  |  |  |  | 1.3 | Ratio Ki (Homo sapiens [9]): 25; Ratio Ki (Rattus norvegicus): > 25; ED50 [2]: 2.3 nM; Ke (Mu-type opioid receptor [14]): 0.22 nM; Ke [15]: 20 nM |
| Oc1cccc2c1O[C@H]1CCC[C@H]3CN(CCc4ccccc4)CC[C@@]231 (stereo in doubt; (-)-1c) [listing 1 of 2 here] | 5380 nM | 15 nM | 6 nM | 239 nM | 0.3 nM |  |  |
| Oc1cccc2c1O[C@H]1CCC[C@H]3CN(CCc4ccccc4)CC[C@@]231 (stereo in doubt; (-)-1c) [listing 2 of 2 here] |  |  |  |  |  | 50 | Ratio Ki (Homo sapiens [9]): 20; Ratio Ki (Rattus norvegicus): 23; Emax [16]: 64%; ED50 [17]: 148 nM; Ke [10]: 130 nM; ED50 (Mu-type opioid receptor [11]): 10 nM |
| COc1cccc2c1O[C@H]1CCC[C@H]3CN(C)CC[C@@]231 (stereo in doubt; (-)-3a) [listing 1 of 2 here] | 7480 nM | 3470 nM | 9750 nM | > 10000 nM | 236 nM |  |  |
| COc1cccc2c1O[C@H]1CCC[C@H]3CN(C)CC[C@@]231 (stereo in doubt; (-)-3a) [listing 2 of 2 here] |  |  |  |  |  | 15 | Ratio Ki (Homo sapiens [9]): 41; Ratio Ki (Rattus norvegicus): < 0.7 |
| COc1cccc2c1O[C@H]1CCC[C@H]3CN(CC4CC4)CC[C@@]231 (stereo in doubt; (-)-3b) [listing 1 of 2 here] | 3270 nM | 41 nM | 544 nM | 285 nM | 30 nM |  |  |
| COc1cccc2c1O[C@H]1CCC[C@H]3CN(CC4CC4)CC[C@@]231 (stereo in doubt; (-)-3b) [listing 2 of 2 here] |  |  |  |  |  | 1.4 | Ratio Ki (Homo sapiens [9]): 18; Ratio Ki (Rattus norvegicus): 11 |
| COc1cccc2c1O[C@H]1CCC[C@H]3CN(CCc4ccccc4)CC[C@@]231 (stereo in doubt; (-)-3c) [listing 1 of 2 here] | 3270 nM | 1850 nM | 490 nM | 560 nM | 24 nM |  |  |
| COc1cccc2c1O[C@H]1CCC[C@H]3CN(CCc4ccccc4)CC[C@@]231 (stereo in doubt; (-)-3c) [listing 2 of 2 here] |  |  |  |  |  | 77 | Ratio Ki (Homo sapiens [9]): 20; Ratio Ki (Rattus norvegicus): 5.8 |
| COc1cccc2c1O[C@H]1CCC[C@@H]3CN(C)CC[C@@]231 (stereo in doubt; (-)-4) [listing 1 of 2 here] |  | 565 nM | 1050 nM |  | 27 nM |  |  |
| COc1cccc2c1O[C@H]1CCC[C@@H]3CN(C)CC[C@@]231 (stereo in doubt; (-)-4) [listing 2 of 2 here] |  |  |  |  |  | 21 | Ratio Ki (Homo sapiens [9]): 39 |
| CN1CC[C@]23c4cccc(O)c4O[C@H]2CCC[C@@H]3C1 (stereo in doubt; (-)-5) |  | > 10000 nM | > 10000 nM |  |  |  |  |
| CC(C)=CCN1CC[C@]2(C)c3cc(O)ccc3C[C@H]1[C@H]2C [(+)-PENTAZOCINE] | 1360 nM |  |  |  |  |  |  |
| C=CCN1CC[C@]23c4c5ccc(O)c4O[C@H]2C(=O)CC[C@@]3(O)[C@H]1C5 [NALOXONE] | > 10000 nM |  |  |  |  |  |  |
